Measured values as given in ChEMBL document CHEMBL5329221, “A covalent fragment-based strategy targeting a novel cysteine to inhibit activity of mutant EGFR kinase” (RSC Med Chem, 2023).
Activity calls are given as the source filed them. The calls are words filed in the database; no cut-off is given here.

How the values were obtained:
[1] = tested on: Epidermal growth factor receptor (Homo sapiens), P00533 [T790M,L858R,C797S,E865A,E866A,K867A]; test: Binding affinity to N-terminal His6-tagged human EGFR T790M/L858R/C797S/E865A/E866A/K867A mutant expressed in Sf9 cells at pH 7.4 assessed as covalent adduct formation incubated for 1 hrs by TOF-MS analysis
[2] = tested on: Epidermal growth factor receptor (Homo sapiens), P00533 [T790M,L858R,E865A,E866A,K867A]; test: Binding affinity to N-terminal His6-tagged human EGFR T790M/L858R/E865A/E866A/K867A mutant expressed in Sf9 cells at pH 7.4 assessed as covalent adduct formation incubated for 1 hrs by TOF-MS analysis
[3] = tested on: Epidermal growth factor receptor (Homo sapiens), P00533 [T790M,L858R,C797S,E865A,E866A,K867A]; test: Binding affinity to N-terminal His6-tagged human EGFR T790M/L858R/C797S/E865A/E866A/K867A mutant expressed in Sf9 cells at pH 7.4 incubated for 1 hrs by TOF-MS analysis
[4] = tested on: Epidermal growth factor receptor (Homo sapiens), P00533 [T790M,L858R,E865A,E866A,K867A]; test: Binding affinity to N-terminal His6-tagged human EGFR T790M/L858R/E865A/E866A/K867A mutant expressed in Sf9 cells at pH 7.4 assessed as covalent adduct formation preincubated with nazartinib followed by compound addition and measured after 1 hrs by TOF-MS analysis
[5] = molecular target: Epidermal growth factor receptor (Homo sapiens) (UniProt P00533); test: Binding affinity to N-terminal twin Strep-tagged human wild type EGFR (694 to 1022 residues) expressed in Sf9 cells at pH 7.4 assessed as covalent adduct formation preincubated with maleimide followed by compound addition and measured after 1 hrs by TOF-MS analysis
[6] = tested on: Epidermal growth factor receptor (Homo sapiens), P00533 [L858R,T790M,C797S]; test: Inhibition of N-terminal His6-tagged human EGFR L858R/T790M/C797S mutant expressed in Sf9 cells assessed as decrease in substrate phosphorylation using Ulight-JAK1 peptide as substrate at 500 uMincubated for 1.5 hrs in presence of ATP by TR-FRET based LANCE Ultra kinase assay
[7] = molecular target: Epidermal growth factor receptor (Homo sapiens, UniProt P00533, C797S/L858R/T790M); test: Inhibition of N-terminal His6-tagged human EGFR L858R/T790M/C797S mutant expressed in Sf9 cells assessed as decrease in substrate phosphorylation using Ulight-JAK1 peptide as substrate incubated for 1.5 hrs in presence of ATP by TR-FRET based LANCE Ultra kinase assay
Procedure, shortened: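 LANCE Ultra TR-FRET assay with 0.25 nM EGFR_TM, 1 µM ATP, 50 nM ULight-JAK1 peptide, 50 mM HEPES pH 7.5, 10 mM MgCl2, 5 mM MnCl2, 1 mM DTT, 0.015% Brij35, 5% DMSO, 1.5 h at 23°C. EDTA stop, Eu-anti-pTyr PT66, 1 h. Signal is the 665/620 nm ratio, normalised to no-protein controls. IC50 from a four-parameter fit, otherwise % inhibition at the top concentration.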

| Compound | Activity [1] | Activity [2] | Activity [3] | Activity [4] | Activity [5] | inhibition [6] [%] | IC50 [7] [µM] |
| --- | --- | --- | --- | --- | --- | --- | --- |
| C=CC(=O)Nc1ccc2cccnc2c1 | Active | Active | Active | inactive | inactive |  |  |
| C=CC(=O)Nc1ccccn1 | Active | Active | Active | inactive | inactive | 52.3 | > 500 |
| C=CC(=O)Nc1cccc(C(C)=O)c1 | Active | Active |  |  |  |  |  |
| C=CC(=O)Nc1cccc(NC(C)=O)n1 | Active | Active |  |  |  |  |  |
| C=CC(=O)Nc1cc(-c2ccccc2)ccn1 |  |  |  |  |  |  | 32 |
| C=CC(=O)Nc1cccc(O)c1 | Active | Active |  |  |  |  |  |
| C=CC(=O)Nc1ccc2c(C)n(C)nc2c1 | Active | Active |  |  |  |  |  |

Further lines, results first:

| Activity [1] | Activity [2] | Activity [3] | Activity [4] | Activity [5] | inhibition [6] [%] | IC50 [7] [µM] | Compound |
| --- | --- | --- | --- | --- | --- | --- | --- |
| Active | Active |  |  |  |  |  | C=CC(=O)Nc1cccc2c1ncn2C |
| Active | Active | Active | inactive | inactive |  |  | C=CC(=O)Nc1cc2ccccn2n1 |
| Active | Active |  |  |  |  |  | C=CC(=O)Nc1ccc[nH]c1=O |
|  |  |  |  |  |  | 9 | C=CC(=O)Nc1cc(-c2cn(C)c3ccccc23)ccn1 |
| Active | Active |  |  |  |  |  | C=CC(=O)Nc1cc(N(C)C)n2nc(C)cc2n1 |
